Reference: PMC8177775 (Cancer Science, 2021)
Where “and” joins values, the source holds several entries; their conditions need not be identical. Equal values may be shown once. Entries after “also recorded” stand apart in the source; their conditions may differ. Read-outs that look alike come from different tables or passages of the source.

Legend:
[1] = test system: six human cancer cell lines; conditions: cited from earlier work
[2] = test system: advanced solid tumors or lymphomas; conditions: cited from earlier work
[3] = Plasma pharmacokinetics of milademetan; assay type: in vivo, human; conditions: for AUC: AUCtau
[4] = test system: macrophage inhibitory cytokine‐1 (MIC‐1) levels in serum; experiment: Serum MIC-1; assay type: in vivo, human
Summary of the method: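 Serum was drawn on cycle 1 day 1 before dosing and 6 h post dose, and on days 2, 8, 15 and 21, during oral QD dosing on days 1–21 at 60, 90 or 120 mg. MIC-1 (GDF-15) was quantified by quantitative sandwich ELISA for human GDF-15. Change from baseline was summarized by cohort using descriptive statistics.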

[5] = test system: solid tumors; experiment: Efficacy assessment by RECIST version 1.1; assay type: in vivo, human
Summary of the method: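 Adults with relapsed or refractory solid tumors took oral test compound (tosylate salt) QD on days 1–21 of 28-day cycles at 60, 90 or 120 mg. Response was assessed by RECIST 1.1 using CT and MRI every 8 weeks through cycle 8, then every 12 weeks. Minimum SD duration was 8 weeks after first dose. Summaries were descriptive over patients with efficacy data.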

[6] = test system: human osteosarcoma xenografts; conditions: human osteosarcoma xenografts in nude mice; cited from earlier work
[7] = Day 21 of cycle 1, Cohort 2 (90 mg/d) (n = 9), oral QD, mean (SD)
[8] = human, plasma, po, 60 mg/d, Day 1 of cycle 1, Cohort 1 (60 mg/d) (n = 3), oral QD, mean (SD)
[9] = human, plasma, po, 60 mg/d, Day 21 of cycle 1, Cohort 1 (60 mg/d) (n = 2), oral QD, mean (SD)
[10] = human, plasma, po, 90 mg/d, Day 1 of cycle 1, Cohort 2 (90 mg/d) (n = 11), oral QD, mean (SD)

SMILES: CC1(C)CCC2(CC1)N[C@@H](C(=O)N[C@@H]1CC[C@@H](C(N)=O)OC1)[C@H](c1ccnc(Cl)c1F)[C@]21C(=O)Nc2cc(Cl)ccc21 [milademetan, Milademetan]
- Growth of cancer cells harboring wild-type p53 [1]: inhibits the growth
- MTD in US phase I study ([2]; once-daily 21/28-day schedule): 120 mg
- MTD in US phase I study ([2]; once-daily 28/28-day schedule): 90 mg
- Plasma concentration versus dose ([3]; 60 to 120 mg QD): increased in a dose‐dependent manner; also recorded: dose‐dependent increase
- Ctrough ([3]; Day 21 of cycle 1, Cohort 1 (60 mg/d) (n = 2), oral QD, mean (SD)): 192 (29.7) ng/mL
- Accumulation rate [3, 7]: 1.65 (0.440)
- Ctrough [3, 7]: 389 (234) ng/mL
- Ctrough ([3]; Day 21 of cycle 1, Cohort 3 (120 mg/d) (n = 1), oral QD, SD not calculated): 552 (NC) ng/mL
- PK linearity ([3]; dose range of 60 to 120 mg/day): linear PK
- half-life ([3]; human, plasma, oral, Mean t1/2, day 1, across 60- to 120-mg cohorts): 15.1 to 17.9 h
- half-life ([3]; human, plasma, oral, Mean t1/2, day 21, across 60- to 120-mg cohorts): 18.1 to 26.1 h
- Tmax ([3]; human, plasma, oral, Median Tmax, all cohorts): ~3 h
- AUC(0-inf) ([3]; human, plasma, po, 60 mg/d): 6320 ng·h/mL
- AUC [3, 8]: 4250 ng·h/mL
- AUC [3, 9]: 7390 ng·h/mL
- Cmax [3, 8]: 429 ng/mL
- Cmax [3, 9]: 625 ng/mL
- Tmax ([3]; human, plasma, po, 60 mg/d, Tmax, Day 1 of cycle 1, Cohort 1 (60 mg/d) (n = 3), oral QD, median (minimum, maximum)): 3 h
- Tmax ([3]; human, plasma, po, 60 mg/d, Tmax, Day 21 of cycle 1, Cohort 1 (60 mg/d) (n = 2), oral QD, median (minimum, maximum)): 2.48 h
- half-life ([3]; human, plasma, po, 60 mg/d, t1/2, Day 1 of cycle 1, Cohort 1 (60 mg/d) (n = 3), oral QD, mean (SD)): 15.1 h
- half-life ([3]; human, plasma, po, 60 mg/d, t1/2, Day 21 of cycle 1, Cohort 1 (60 mg/d) (n = 2), oral QD, mean (SD)): 18.1 h
- AUC [3, 10]: 8380 ng·h/mL
- Cmax [3, 10]: 692 ng/mL
- Cmax ([3]; human, plasma, po, 90 mg/d, Day 21 of cycle 1, Cohort 2 (90 mg/d) (n = 9), oral QD, mean (SD)): 995 ng/mL
- Tmax ([3]; human, plasma, po, 90 mg/d, Tmax, Day 1 of cycle 1, Cohort 2 (90 mg/d) (n = 11), oral QD, median (minimum, maximum)): 3 h
- Tmax ([3]; human, plasma, po, 90 mg/d, Tmax, Day 21 of cycle 1, Cohort 2 (90 mg/d) (n = 9), oral QD, median (minimum, maximum)): 3.02 h
- half-life ([3]; human, plasma, po, 90 mg/d, t1/2, Day 1 of cycle 1, Cohort 2 (90 mg/d) (n = 11), oral QD, mean (SD)): 15.4 h
- half-life ([3]; human, plasma, po, 90 mg/d, t1/2, Day 21 of cycle 1, Cohort 2 (90 mg/d) (n = 9), oral QD, mean (SD)): 20.9 h
- Cmax ([3]; human, plasma, po, 120 mg/d, Day 1 of cycle 1, Cohort 3 (120 mg/d) (n = 4), oral QD, mean (SD)): 1140 ng/mL
- Tmax ([3]; human, plasma, po, 120 mg/d, Tmax, Day 1 of cycle 1, Cohort 3 (120 mg/d) (n = 4), oral QD, median (minimum, maximum)): 3.01 h
- Tmax ([3]; human, plasma, po, 120 mg/d, Tmax, Day 21 of cycle 1, Cohort 3 (120 mg/d) (n = 1), oral QD, median (minimum, maximum)): 2.95 h
- half-life ([3]; human, plasma, po, 120 mg/d, t1/2, Day 1 of cycle 1, Cohort 3 (120 mg/d) (n = 4), oral QD, mean (SD)): 17.9 h
- AUC(0-t) ([3]; human, plasma, po, 120 mg/day): 25600 ng·h/mL
- Increase of MIC-1 levels from baseline to day 21, mean (SD) ([4]; 60-mg cohort): 2175.7 (1677.40) pg/mL
- Increase of MIC-1 levels from baseline to day 21, mean (SD) ([4]; 90-mg cohort): 9514.5 (6812.78) pg/mL
- Increase of MIC-1 levels from baseline to day 21, mean (SD) ([4]; 120-mg cohort): 7930.5 (7636.72) pg/mL
- Mean MIC-1 levels after administration ([4]; all cohorts): increased from baseline in all cohorts
- Complete or partial response ([5]; 16 patients): No patients achieved complete or partial response
- Antitumor activity ([5]; Japanese patients with solid tumors): modest antitumor activity
- Disease control rate, percentage of patients (95% CI) ([5]; Total (n = 16)): 43.8%
- Progressive disease, percentage of patients (95% CI) ([5]; Total (n = 16)): 31.3%
- Stable disease, percentage of patients (95% CI) ([5]; Total (n = 16)): 43.8%
- PFS rate (95% CI) ([5]; at 3 months): 56.8%
- PFS rate (95% CI) ([5]; at 6, 9, and 12 months): 35.5%
- Patients with a PFS event ([5]; efficacy analysis set, 17 patients): Eight of the 17 patients
- Median (minimum, maximum) PFS ([5]; including censored patients): 15.29 (0.1, 202.1) weeks and 15.3 (0.1+, 202.1+) weeks
- Median (range) duration of stable disease ([5]; including censored patients): 55.4 (7.3‐202.1) weeks and 55.4 (7.3+, 202.1+) weeks
- PFS of one patient ([5]; one patient in the 60-mg cohort with SD as best response): 202.1 weeks
- Tumor growth of xenografts [6]: suppresses tumor growth
